From PubChem BioAssay
EP2 antag: inhibitors of human EP2 prostaglandin E2 receptor; P43116; 260,000 tested, 0.52% active; C6 glioma cells expressing human EP2, cAMP TR-FRET; cells stimulated with saturating PGE2; inhibition, % at 25 µM;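 active = percent inhibition above 40 after rounding to a whole number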;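 also: rat C6 glioma host cells with rolipram phosphodiesterase inhibitor present; the protocol text gives 20 µM as final concentration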
Target sequence (P43116 whole entry, looked up): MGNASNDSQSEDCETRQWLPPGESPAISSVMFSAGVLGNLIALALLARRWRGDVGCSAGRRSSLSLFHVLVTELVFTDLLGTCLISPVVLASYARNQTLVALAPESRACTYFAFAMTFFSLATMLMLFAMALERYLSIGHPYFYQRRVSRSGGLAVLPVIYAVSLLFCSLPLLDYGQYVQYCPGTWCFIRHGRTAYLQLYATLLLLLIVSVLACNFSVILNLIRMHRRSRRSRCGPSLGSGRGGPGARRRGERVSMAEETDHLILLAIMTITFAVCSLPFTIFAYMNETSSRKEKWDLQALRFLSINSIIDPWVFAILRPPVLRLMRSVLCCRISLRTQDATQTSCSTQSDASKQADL
MC4R antagonist: human MC4R antagonism in cAMP assay; 360,000 tested, 0.48% active; AID 540295; inhibition, % at 6.5 µM; P32245; MC4R-expressing cells, MTII-stimulated cAMP, LANCE TR-FRET;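 active = inhibition above its plate's cutoff, the mean of tested wells on that plate plus 3 SD, cut at about 29% in these data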
Target sequence (P32245 whole entry, looked up): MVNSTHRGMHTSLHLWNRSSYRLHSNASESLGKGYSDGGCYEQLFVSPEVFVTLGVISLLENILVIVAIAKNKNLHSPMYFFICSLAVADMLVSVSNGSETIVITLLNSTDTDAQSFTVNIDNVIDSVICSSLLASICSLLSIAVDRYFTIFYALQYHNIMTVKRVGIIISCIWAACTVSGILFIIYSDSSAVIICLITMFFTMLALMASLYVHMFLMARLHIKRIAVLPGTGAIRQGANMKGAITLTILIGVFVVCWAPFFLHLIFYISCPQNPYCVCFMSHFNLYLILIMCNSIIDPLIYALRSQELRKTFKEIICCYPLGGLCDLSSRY
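Assay system: U2OS-MC4R stable cell line; Also added: Melanotan II; Technique: Eu-cAMP/anti-cAMP TR-FRET, emission 671 nm; Times: 30-min compound, 1-h challenge, 1-h detection, room temperature.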
MC4R barr agon: human MC4R agonism via beta-arrestin; activation, % at 8.9 µM; U2OS MC4R beta-arrestin complementation, luminescence; percent of melanotan II response, DMSO zero; AID 540308; 360,000 tested, 0.98% active; P32245;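 active = activation above a per-plate cutoff, the mean activation of sample wells on that plate plus 3 SD, cut at about 8% in these data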
Granule exo inh: blocks lytic granule exocytosis; inhibition, % at 10 µM; 360,000 tested, 0.66% active; AID 651702; TALL-104 LAMP-1 surface exposure, flow cytometry; cells stimulated with thapsigargin and PMA;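 active = inhibition above about 55%, limit read from the data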
EP2 mod: modulates human prostaglandin E2 receptor EP2 signaling; induction, % at 25 µM; 260,000 tested, 0.83% active; AID 940; P43116; EP2-expressing cells, cAMP HTRF FRET, PGE2 co-stimulation;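 active = compounds whose cAMP rise, as percent of the full-agonist control response, exceeds 60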;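 also: rat C6 glioma line stably carrying human EP2 under a CMV promoter; the protocol text gives 20 µM as final concentration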
T cell modulator: T cell immune modulators affecting CD8 T cell-vesicle binding; response (vesicle binding), % at 7 µM; 2C CD8+ T cell-vesicle binding, flow cytometry; active compounds read low; 330,000 tested, 0.068% active; AID 2052;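 active = response, share of CD8 T cells binding vesicles, and their 90th percentile fluorescence all below set limits, cut at about 80% in these data, passing the limit was not always enough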;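 also: values below 100% mean blocked vesicle binding to the CD8+ T cells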
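Assay system: 2C TCR transgenic mouse naive CD8+ T cells, MACS-purified | Read-out: CD8+ gate FL2 mean fluorescence as % of same-row positive control | Signal: High-throughput flow cytometry with anti-B7-1 and anti-CD8 staining | Timing: Binding step 1.5 h, 37 °C, antibody labelling 20 min, ice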
Large screens that a line does not name were inactive; ! = not confirmed by another sample. Shown are actives, neighbours in structure and some others; about 2.6% of the full set was active somewhere.

CCCCN(CCCC)C(=O)c1sc2nc(N3CCOCC3)c3c(c2c1N)CCCC3	EP2 mod 87.3
CC(=O)O[C@H]1CC[C@@]2(C)C(=CC[C@@H]3[C@H]4CC[C@@H](c5cc(C(F)(F)F)n(C(C)=O)n5)[C@]4(C)CC[C@H]32)C1	EP2 antag 42 (no result: MC4R antagonist, MC4R barr agon, Granule exo inh, T cell modulator)
COc1ccc2cc(C#N)c(SCC(=O)N3CC(=O)Nc4ccccc43)nc2c1	EP2 mod 73.0!
Cc1nn(-c2ccc(Cl)cc2)c(=O)c2ccccc12	none
Cc1ccc(N2C(=O)/C(=C\c3ccco3)SC2=S)cc1	MC4R barr agon 10.3
Clc1ccc(Sc2oc(/C=N/n3cnnc3)cc2Br)cc1	none
CC(C)c1nc2sc3c(=O)[nH]cnc3c2c2c1CCC2	none
COc1cc(NS(=O)(=O)c2ccc(Nc3nc(-c4cccc([N+](=O)[O-])c4)cs3)cc2)nc(OC)n1	EP2 antag 44.7
CCOC(=O)CSc1nnc(Cc2cc(=O)[nH]c(=O)[nH]2)n1-c1cccc(OC)c1	none
CCOC(=O)C(C)n1ncc2c3sc(C)cc3n(Cc3ccc(F)cc3)c2c1=O (configuration not stated)	EP2 mod 65.3 (no result: EP2 antag, MC4R antagonist, MC4R barr agon, Granule exo inh, T cell modulator)
O=C1NCCN/C1=C\C(=O)c1ccc(Cl)cc1	none
COc1ccccc1N/C(=N/S(=O)(=O)c1ccc(C)cc1)c1ccc(Cl)cc1	MC4R antagonist 30
C/C(=N\Nc1ncc(Cl)cc1Cl)c1ccc(N2CCOCC2)cc1	none
CCOc1ccccc1C1Nc2ccccc2-c2cc(C)nn21 (configuration not stated)	EP2 mod 62 (no result: MC4R antagonist, MC4R barr agon, Granule exo inh, T cell modulator)
COc1ccc(Br)cc1C(=O)Nc1ccccc1N1CCCC1	none (no result: EP2 antag, EP2 mod)
FC(F)(F)c1cccc(-c2cncc(N3CCN(CCN4CCCC4)CC3)n2)c1	none (no result: EP2 antag, EP2 mod, T cell modulator)
COc1ccc2nc3cc(Cl)ccc3c(C#N)c2c1	none
CS(=O)(=O)c1ccc(C(=O)OCC(=O)N2CCN(CCC3CCCCC3)CC2)cc1[N+](=O)[O-]	none (no result: EP2 antag, EP2 mod, T cell modulator)
CC(=O)OC1c2c(ccc3ccc(=O)oc23)OC(C)(C)C1OC(=O)CC(C)C (configuration not stated)	none (no result: EP2 antag)
CN1CCC[C@H]1c1cccnc1.O=C(O)c1ccccc1O.O=C([OH2+])c1ccccc1O.O=C([OH2+])c1ccccc1O.O=C([OH2+])c1ccccc1O.[Cu]	EP2 antag 40 (no result: MC4R antagonist, MC4R barr agon, Granule exo inh, T cell modulator)
CC(C)N(C(=O)c1ccccc1-c1ccccc1)C(C)C	EP2 mod 62.7
CCOc1cc(S(=O)(=O)Nc2ccc(CC)cc2)ccc1Cl	MC4R barr agon 9.4
C/C=C/CSc1nc2c(c(=O)[nH]c(=O)n2C)n1Cc1ccc(C)cc1	MC4R barr agon 8.9
CCOC(=O)c1c2c(n(-c3ccc(OC)cc3)c1C)C(=O)C(=O)c1ccccc1-2	Granule exo inh 98.1 (no result: EP2 antag, EP2 mod, T cell modulator)
COc1ccc(-n2c(-c3cc(-c4ccccc4)sc3N)n[nH]c2=S)cc1	Granule exo inh 90.9
CCOC(=O)c1sc(NC(=O)CSc2n[nH]c(-c3ccncc3)n2)c(C#N)c1C	none
COc1ccc(CC(=O)Nc2cccc(-c3nnc(-c4ccc(C)cc4)o3)c2)cc1OC	Granule exo inh 88.2
CCOC(=O)Cn1c(=O)oc2cc(S(=O)(=O)N3CCn4c3nc3ccccc34)ccc21	none
CC1=c2c(oc3cc(O)c(Nc4c(C)cc(O)cc4O)c(C)c23)=CC(=O)C1=Nc1c(C)cc(O)cc1O	EP2 antag 53 (no result: MC4R antagonist, MC4R barr agon, Granule exo inh, T cell modulator)
C=CCn1c(-c2cc(-c3ccccc3)sc2N)n[nH]c1=S	none
COc1cc2ccc(C(C)=NOC(C)=O)cc2cc1OC	none (no result: EP2 antag, EP2 mod, T cell modulator)
COc1ccc(CN(Cc2cccn2C)S(=O)(=O)c2ccc(C)cc2)cc1	EP2 mod 72.3
NC(=O)c1ccsc1NC(=O)CSc1n[nH]c(N)n1	none (no result: EP2 antag, EP2 mod)
COc1cc2c(cc1OC)CN(C(=O)CN1C(=O)NC3(CCC(C)CC3)C1=O)CC2 (configuration not stated)	none (no result: EP2 antag, EP2 mod)
O=C1CN(C(=O)c2ccc(F)cc2)c2ccccc2N1	T cell modulator 26 (no result: EP2 antag, EP2 mod)
C=CCSC1=N/C(=C\c2sccc2C)C(=O)S1	EP2 mod 64
O=C(CSc1nc2ccccc2cc1Cc1ccccc1)Nc1nccs1	EP2 mod 64 (no result: MC4R antagonist, MC4R barr agon, Granule exo inh, T cell modulator)
Nc1nc(-c2cc(-c3cccc4ccccc34)nc(N)n2)cc(-c2cccc3ccccc23)n1	EP2 antag 57 (no result: MC4R antagonist, MC4R barr agon, Granule exo inh, T cell modulator)
O=C1N=C(N2CCN(c3ccccc3)CC2)S/C1=C\c1cn[nH]c1-c1ccccc1	MC4R barr agon 8.5
CCn1c2ccccc2c2cc(/C=N/NC(=O)c3cc(O)cc(O)c3)ccc21	none
CCCSc1nc2c(c(=O)[nH]c(=O)n2C)n1Cc1cccc(C)c1	EP2 mod 70 (no result: MC4R antagonist, MC4R barr agon, Granule exo inh, T cell modulator)
Cc1ccc(O)c(C(=O)CC(=O)c2ccc(C(C)(C)C)cc2)c1	MC4R barr agon 12.3 (no result: EP2 antag, EP2 mod)
CCOc1ccc2[nH]c(=O)c(C(c3nnnn3Cc3ccccc3)N3CCN(C)CC3)cc2c1 (configuration not stated)	none (no result: MC4R antagonist, MC4R barr agon, Granule exo inh, T cell modulator)
CCOc1ccc(N(CC(=O)N2CCN(c3ccccc3OC)CC2)S(=O)(=O)c2ccc(C)cc2)cc1	none (no result: EP2 antag, EP2 mod, T cell modulator)
CN1/C(=C\C=C2/C(=O)Oc3ccccc3C2=O)C(C)(C)c2ccccc21	none (no result: MC4R antagonist, MC4R barr agon, Granule exo inh)
C=CCN(C(=O)c1ccc(Cl)cc1)c1ccccc1C(=O)NCC(=O)O	none
CC(=O)Nc1ccc(Nc2nc(C(F)(F)F)nc3c2nnn3Cc2ccccc2Cl)cc1	MC4R barr agon 8.9 (no result: EP2 antag, EP2 mod)
Nc1cc2nsnc2cc1Br	EP2 antag 138
CC1CCc2nn(CC(=O)NCCC3=CCCCC3)cc2C1 (configuration not stated)	none
Cc1cc(C)c2c(c1)cc(C)c1nn(CC(=O)N(C)C)c(=O)n12	none (no result: EP2 antag, MC4R antagonist, MC4R barr agon, Granule exo inh, T cell modulator)
O=C(Nc1ccc(-c2noc(CCc3ccccc3)n2)cc1)c1cccnc1	EP2 antag 75.8
CCOC(=O)c1cnc(SCC(=O)Nc2ccccc2OCC)nc1N	none (no result: MC4R antagonist, MC4R barr agon, Granule exo inh, T cell modulator)
Cc1ccc2oc(-c3cccc(N)c3)nc2c1	none
O=C(O)CSc1nc(-c2ccccc2)nc2ccc(F)cc12	EP2 mod 88.9 (no result: MC4R antagonist, MC4R barr agon, Granule exo inh, T cell modulator)
CCNC(=O)C1(C)CCCN(C(=O)C2(c3ccc(Cl)cc3)CCCC2)C1 (configuration not stated)	none (no result: EP2 antag, EP2 mod, T cell modulator)
Nc1ccc(N=Nc2ccc(-c3ccc(O)cc3)cc2)c2ccc(S(=O)(=O)O)cc12	EP2 antag 49 (no result: MC4R antagonist, MC4R barr agon, Granule exo inh, T cell modulator)
CS(=O)(=O)c1ccc2nc(NC(=O)c3cccs3)sc2c1	none
O=C(Nc1ccc(Br)cc1)c1csc(-c2ccncc2)n1	EP2 antag 174
O=C(CCNC(=O)c1ccccc1)OCN1C(=O)c2ccccc2C1=O	none
COc1ccccc1CNc1nc2nc(C)c(Cl)c(=O)n2[nH]1	none
Cn1c(=O)c2c(SCc3ccccc3)nc(C3CC3)nc2n(C)c1=O	EP2 mod 73.5
C=CCn1c(SCC(=O)c2cccs2)nc2sc(CC)cc2c1=O	none
